Source: PubChem
TAAR1 ag: human TAAR1 agonists, primary screen, Fluo-8 calcium fluorescence, CHO RD-HGA16 cells. vehicle wells 0%, saturating PEA agonist 100%. activation, % at 3 µM. 0.99% of 360,000 active. Trace amine-associated receptor 1 (Homo sapiens), Q96RJ0. AID 624467, 2012;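 active = activation above the mean activation of all test compounds in the run plus 3 SD, cut at about 38% in these data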
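System: CHO-derived RD-HGA16 cells with stable Gα16 and human TAAR1. Times: 17-24 h plating, Fluo-8 75 min 37 °C, 30 min RT. Measured by: calcium-sensitive Fluo-8 signal, excitation 470-495, emission 515-575 nm. Read-out basis: % activation relative to PEA EC100 response. Control set: DMSO and PEA EC100. Repeats: no replicates (n 1).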
GPR7 antagonist: GPR7 receptor antagonists, primary screen, cell-based, fluorescence, single concentration | Neuropeptides B/W receptor type 1 (Homo sapiens), P48145 | inhibition, % at 4.4 µM | 1.1% of 290,000 active | GPR7-expressing cells, fluorescence antagonist assay; in the data active = inhibition above about 16%, passing the limit was not always enough;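 note: cells stimulated with the agonist NPW; 0% = agonist with vehicle and 100% = vehicle without agonist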
TAAR1 antag: human TAAR1 antagonists, primary screen, Fluo-8 calcium fluorescence, CHO RD-HGA16 cells | antagonist | inhibition, % at 3 µM | 1.5% of 360,000 active | AID 624466, 2012;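 active = inhibition above a per-plate cutoff, the mean inhibition of test compounds on that plate plus 3 SD, cut at about 49% in these data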;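 note: 0% = DMSO plus EC80 beta-PEA response and 100% = DMSO alone without agonist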
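test system = CHO RD-HGA16 cells bearing hTAAR1 | replication = singlicate | controls = DMSO-only wells and EC80 β-PEA-stimulated wells | reagent = EC80 β-phenethylamine stimulus | read-out basis = percent inhibition of PEA-evoked calcium signal, max/basal emission ratio | schedule = seeding 17-24 h prior, 75-min 37 °C, 30-min RT dye loading | signal = kinetic Fluo-8 calcium fluorescence measurement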
zfTRPN1 agonist: zebrafish TRPN1 channel agonists, primary screen, cell-based, HEK293, calcium fluorescence; activation, % at 3 µM; HEK293 zebrafish TRPN1-YFP, Fluo-8 calcium fluorescence; 100% = response to 87 µM carbachol; 0.18% of 220,000 active; transient receptor potential cation channel N1 (TRPN1/NompC), Danio rerio; AID 1424, 2008;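 active = activation above its plate's cutoff, the mean activation of test wells on that plate plus 3 SD, cut at about 19% in these data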;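 note: 0% = DMSO alone and 100% = 87 µM carbachol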
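System: zebrafish TRPN1-YFP in HEK293 cells / Dosing: 3 µM single point / Timing: dye loading 1 h at 37 °C, then 30 min room temperature / Signal: Fluo-8 calcium fluorescence, excitation 470-495 nm, emission 515-575 nm / Read-out basis: percent activation from peak over basal fluorescence ratio, control-normalized / Control set: high carbachol 87 µM, low DMSO alone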
TRPML3 agonist: human TRPML3 channel agonists, primary screen, cell-based, HEK293 TRPML3-YFP, Fluo-8 calcium fluorescence, 3 µM; 100% = the carbachol control signal; 0.29% of 220,000 active; activation, % at 3 µM; Mucolipin-3 (Homo sapiens), Q8TDD5;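 active = activation above its plate's cutoff, the mean activation of the plate's test wells plus 3 SD, cut at about 12% in these data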;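 note: 0% = DMSO only wells and 100% = carbachol wells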
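Test system – HEK293 line with stable expression of human TRPML3-YFP channel · Control set – carbachol 87 µM final as high control (100%), DMSO as low control (0%) · Signal – Fluo-8 calcium dye fluorescence, ex 470-495, em 515-575 nm · Incubation – 1-h 37 °C dye load, 5-s basal, 120-s post-compound reads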
LANA-H2B inh: blockers of LANA interaction with H2A/H2B – biochemical, FP readout, HTS, primary screen | cell-free LANA-H2A/H2B peptide, fluorescence polarization | inhibition, % (no concentration beside the values) | 0.6% of 320,000 active | AID 2629, 2010; in the data active = inhibition mostly above about 10%, no sharp cut-off; inactive = mostly below about 6.7%
TAAR1 ag confirm: human TAAR1 agonists, retest of hits, confirmation, Fluo-8 calcium fluorescence, CHO RD-HGA16 cells. shares compounds with TAAR1 ag. scaled: DMSO 0%, maximal phenethylamine 100%. activation, % at 3 µM. 82% of 2,400 active;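 active = activation above a cutoff set at the run's mean compound activation plus 3 SD, cut at about 39% in these data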
Ga16 ag counter: nonselective calcium mobilization agonists, CHO-Ga16 cells, counter-screen for hTAAR1 agonist project, cell-based, fluorescence, CHO-Ga16 parental line; shares compounds with TAAR1 ag; Fluo-8 calcium fluorescence; normalized to maximal ATP response, DMSO zero; activation, % at 3 µM; 50% of 2,400 active; AID 651787, 2012;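 active = activation above the run cutoff, the mean activation over all tested wells plus 3 SD, cut at about 12% in these data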;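 note: 0% = DMSO wells and 100% = maximal ATP response on the peak over basal ratio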
TAAR1 desens: TAAR1 desensitization by agonist hits, confirmation, counter-screen for TAAR1 agonist project, cell-based, fluorescence, tachyphylaxis | shares compounds with TAAR1 ag | CHO RD-HGA16 hTAAR1, Fluo-8 calcium, beta-PEA response inhibition | inhibition, % at 3 µM | 46% of 2,400 active;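 active = inhibition above the run cutoff, the mean inhibition of all test compounds plus 3 SD, cut at about 49% in these data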;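 note: beta-PEA stimulus applied at its EC80; loss of beta-PEA calcium signal after compound pretreatment read as receptor desensitization; 0% = DMSO with beta-PEA at EC80 and 100% = DMSO alone without agonist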
Ga16 nonsel ant: inhibition of ATP-evoked calcium response in CHO-Ga16 cells, counter-screen for TAAR1 agonist project, cell-based, fluorescence | shares compounds with TAAR1 ag | inhibition, % at 3 µM | CHO-Ga16 ATP-induced calcium, Fluo-8 fluorescence | 39% of 2,400 active;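 active = inhibition above the plate's mean compound inhibition plus 3 SD, computed per plate, cut at about 22% in these data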;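 note: 0% = EC80 ATP with DMSO and 100% = DMSO wells without ATP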
Numbers without * were called inactive; . = not tested or not shown. An excerpt weighted towards active compounds, which were near 3.4% of everything screened.

SMILES	TAAR1 ag	GPR7 antagonist	TAAR1 antag	zfTRPN1 agonist	TRPML3 agonist	LANA-H2B inh	TAAR1 ag confirm	Ga16 ag counter	TAAR1 desens	Ga16 nonsel ant
Cc1cccc(CCNCc2c(C(=O)O)c(C)n(-c3ccccc3)c2C)c1	58*	-4	6	.	.	1	78*	1	44	3
COc1ccc(C2=CC(c3ccc(F)cc3)n3nnnc3N2)cc1 (centres undefined)	6	4	1	2	0	6	.	.	.	.
Cc1ccc2[nH]c(=O)c(CN(CCc3ccccc3)C(c3nnnn3Cc3ccco3)C(C)C)cc2c1 (centres undefined)	71*	-13	3	1	0	3	62*	0	18	6
C=CCn1c(SCC(=O)NCC2CCCO2)nc2sc(CC)cc2c1=O (centres undefined)	2	.	2	.	.	3	.	.	.	.
O=C1c2ccccc2C(=O)N1CCCc1cn(C[C@H]2CC[C@@H]([C@@H]3CC[C@H](Cn4cc(CCCN5C(=O)c6ccccc6C5=O)nn4)O3)O2)nn1	13	-9	28	.	.	2	.	.	.	.
O=C(N[C@H](C(=O)N1CCC[C@H]1C(=O)NCCc1ccccc1Cl)c1ccccc1)c1ccco1	41*	.	-13	.	.	.	57*	1	60*	12
Cc1cccc(S(=O)(=O)NC(=O)C2(C)CCN2C(=O)Cc2ccc(C(C)(C)C)cc2)c1 (centres undefined)	2	.	-12	.	.	.	.	.	.	.
Cn1c(=O)oc2cc(S(=O)(=O)CCC(=O)NCCc3ccccc3)ccc21	70*	6	16	.	.	-4	30	0	14	7
O=C(c1ccc(CN2CCc3ccccc3C2)cc1)N1CCc2ccccc2C1	67*	-6	-11	2	0	0	64*	2	18	12
Cc1cc(NS(=O)(=O)c2ccccc2)c(C)c(Cl)c1O	55*	.	8	.	.	1	67*	26*	39	19
CC1(C(=O)NC(=S)NNC(=O)c2ccncc2)CCCCC1	92*	1	24	7	8	4	70*	52*	22	23*
Cc1nnn(-c2nonc2N)c1C(=O)NNC(=O)c1ccc(Cl)c(Cl)c1	55*	-2	9	-2	-1	5	72*	6	21	8
O=C(Nc1ccc2c(c1)CCCN2C(=O)c1cccs1)c1ccccc1	7	-3	48	.	.	-1	.	.	.	.
CCOc1ccc(-c2c(C(=O)N/N=C/c3ccoc3)nnn2-c2nonc2N)cc1	92*	-8	-20	.	.	-3	66*	29*	6	10
COc1ccc(C(=O)CCN2CCCC(C)C2)cc1 (centres undefined)	79*	6	16	.	.	-2	76*	1	18	2
C/C(=N/NC(=O)c1ccncc1)c1cc2ccc(O)cc2oc1=O	90*	-3	19	1	3	87*	134*	153*	6	11
CC(C)(C)c1ccc(OCCNCc2ccccc2)cc1	71*	4	14	.	.	1	72*	34*	21	11
Cc1ccc(O)c(C(=O)CC(=O)c2cccc(F)c2)c1	54*	2	28	0	0	1	28	19*	21	22*
O=C(Nc1ccccc1)Nc1ccc(Oc2cccnc2)nc1	67*	-3	-18	8	2	2	90*	12*	80*	20
O[C@@H](c1cc(C(F)(F)F)nc2c(C(F)(F)F)cccc12)[C@H]1CCCCN1	45*	.	30	.	.	3	51*	24*	43	37*
CCN=C(Nc1ccc2c(c1)OCO2)SC1CC(=O)N(c2ccccc2F)C1=O (centres undefined)	8	9	22	0	0	3	.	.	.	.
COC(=O)[C@@]12C[C@@H](CC(=O)NCCC(C)C)C(=O)N(CCc3ccc(OC)c(OC)c3)C1=CCC(C)(C)C2	3	.	-7	.	.	.	.	.	.	.
O=C(/C=C(\Nc1ccc(Cl)c(Cl)c1)c1ccccc1)c1ccccc1	-1	.	12	.	.	.	.	.	.	.
COc1ccc(NC(=O)c2ccc(C(=O)c3ccccc3)o2)cc1	67*	2	57*	4	1	-4	6	8	23	15
Cc1cc(NC(=O)CCSc2nc(-c3ccco3)cc(C(F)(F)F)n2)no1	8	-6	12	0	0	4	.	.	.	.
COc1ccc(-c2ncn(CCc3ccccc3OC)c2CC(C)C)cc1	21	.	33	.	.	.	.	.	.	.
CCCCCCCCN1C(=O)[C@@H](CC(=O)NCCCOC)C[C@@]2(C(=O)OC)C1=C[C@H](C(C)(C)C)O[C@@H]2C	-3	.	-38	.	.	.	.	.	.	.
CC1(C)CC(=O)C(=CN2CCN(C(=O)c3ccco3)CC2)C(=O)C1	54*	-10	-6	0	0	.	63*	0	27	-10
